Data set [1] has as its system Rattus norvegicus. The data set can be described thus: Antiosteoporotic activity in rat assessed as increase of serum parathyroid hormone level at 30 mg/kg, po after 15 to 30 mins relative to control. Type of data set: functional. A digest of the protocol:
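Rats (n = 5) dosed orally. Serum PTH 1−34 measured, and the peak increase (Δ), taken at 15 or 30 min after dosing, compared with levels in vehicle-treated control rats.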

The target of data set [2] is T1, Extracellular calcium-sensing receptor (Homo sapiens, UniProt P41180).
T1 sequence (P41180 whole entry): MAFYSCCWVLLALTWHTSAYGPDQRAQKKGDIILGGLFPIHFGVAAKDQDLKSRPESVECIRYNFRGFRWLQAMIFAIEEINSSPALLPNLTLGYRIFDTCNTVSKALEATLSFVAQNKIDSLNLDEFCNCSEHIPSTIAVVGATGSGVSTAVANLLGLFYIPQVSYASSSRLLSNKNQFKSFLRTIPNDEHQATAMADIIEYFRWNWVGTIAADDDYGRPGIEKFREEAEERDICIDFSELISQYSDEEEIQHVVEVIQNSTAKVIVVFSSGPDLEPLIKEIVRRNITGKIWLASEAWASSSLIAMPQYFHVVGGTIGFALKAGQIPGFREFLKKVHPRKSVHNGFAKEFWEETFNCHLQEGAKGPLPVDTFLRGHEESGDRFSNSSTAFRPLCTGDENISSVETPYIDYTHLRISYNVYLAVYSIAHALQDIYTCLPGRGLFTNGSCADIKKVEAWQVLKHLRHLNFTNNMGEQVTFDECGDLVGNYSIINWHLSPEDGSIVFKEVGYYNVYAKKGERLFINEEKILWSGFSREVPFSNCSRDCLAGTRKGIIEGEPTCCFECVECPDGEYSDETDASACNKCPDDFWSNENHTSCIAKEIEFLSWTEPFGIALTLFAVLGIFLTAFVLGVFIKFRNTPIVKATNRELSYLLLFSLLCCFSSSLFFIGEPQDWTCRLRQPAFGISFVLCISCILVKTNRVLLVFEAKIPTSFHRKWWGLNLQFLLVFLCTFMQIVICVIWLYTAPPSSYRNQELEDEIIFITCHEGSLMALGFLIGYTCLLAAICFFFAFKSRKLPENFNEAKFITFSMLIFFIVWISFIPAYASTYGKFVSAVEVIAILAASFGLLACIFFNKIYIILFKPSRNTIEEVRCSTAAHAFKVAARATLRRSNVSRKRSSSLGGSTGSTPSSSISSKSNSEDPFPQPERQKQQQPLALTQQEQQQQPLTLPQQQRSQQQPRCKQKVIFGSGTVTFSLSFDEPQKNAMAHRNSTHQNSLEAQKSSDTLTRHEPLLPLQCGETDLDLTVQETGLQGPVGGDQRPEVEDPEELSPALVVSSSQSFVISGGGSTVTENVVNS
The data set is described as follows: Antagonist activity at human CaSR expressed in rat PC12h cells by reporter gene assay. Type of data set: functional, cell-based, PC-12. The procedure, abridged:
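Human CaSR antagonism measured by reporter gene assay in PC12h cells. Values are means of three experiments.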
On the technique in general: A reporter such as luciferase makes a cellular process visible.

The next data set has as its target Cytochrome P450 2D6 (Homo sapiens, UniProt P10635). The data set can be described thus: Inhibition of CYP2D6. The class given is ADME.
Data set [3] has as its system Rattus norvegicus. The data set is described as follows: Antiosteoporotic activity in rat assessed as increase of serum parathyroid hormone level at 3 mg/kg, po after 15 to 30 mins relative to control. Type of data set: functional. A digest of the protocol:
(§1)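 Rats (n = 5) dosed orally. Serum PTH 1−34 peak increase (Δ) measured at 15 or 30 min and compared with vehicle-treated controls. Scored against the peak given by a 30 mg/kg oral reference aminopropandiol calcilytic: ++ >80%, + 50−80%, below that <50%.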

Data set [4] deals with Rattus norvegicus. The data set can be described thus: Antiosteoporotic activity in rat assessed as increase of serum parathyroid hormone level at 1 mg/kg, po after 15 to 30 mins relative to control. Type of data set: functional. A digest of the protocol: as §1
Data set [5] concerns Rattus norvegicus. The data set is described as follows: Antiosteoporotic activity in rat assessed as increase of serum parathyroid hormone level at 10 mg/kg, po after 15 to 30 mins relative to control. Type of data set: functional. A digest of the protocol:
as §1

The target of data set [6] is Beta-2 adrenergic receptor (Homo sapiens, UniProt P07550). The data set is described as follows: Inhibition of beta2 adrenergic receptor.
Data set [7] has as its system Rattus norvegicus. The data set can be described thus: Antiosteoporotic activity in rat assessed as increase of serum parathyroid hormone level at 3 mg/kg, po after 2 hrs. Set-up: dose 3 mg/kg. Type of data set: functional, organism-based. The procedure, abridged: (§2)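 Time course in rats (n = 5) after oral dosing of the hemisulfate salt. Serum PTH 1−34 levels followed over time, expressed as mean ± standard deviation.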

Data set [8] can be described thus: Cmax in rat at 1 mg/kg, po. The class given is ADME, organism-based. Set-up: dose 1 mg/kg, route oral. To be noted: in vivo.
A short description of data set [9]: Tmax in rat at 1 mg/kg, po. Type of data set: ADME, organism-based. Further details: dose 1 mg/kg, route oral. To be noted: in vivo.
In data set [10] the test system is Rattus norvegicus. The data set can be described thus: Antiosteoporotic activity in po dosed rat assessed as increase of serum parathyroid hormone level after 15 to 30 mins. The class given is functional, organism-based. A digest of the protocol: as §1
Data set [11] can be described thus: Inhibition of alpha2 adrenergic receptor up to 10 uM.
A short description of data set [12]: Half life in rat at 1 mg/kg, po. Type of data set: ADME, organism-based. Set-up: dose 1 mg/kg, route oral. As to conditions: in vivo.
Data set [13] can be described thus: Inhibition of serotonin receptor up to 10 uM.
For data set [14], the system named is Rattus norvegicus. The data set can be described thus: Antiosteoporotic activity in rat assessed as increase of serum parathyroid hormone level at 3 mg/kg, po after 15 mins. The class given is functional, organism-based. Set-up: dose 3 mg/kg. The procedure, abridged:
as §2

Data set [15] is described as follows: Oral bioavailability in rat at 1 mg/kg. As to conditions: in vivo, read-out: Activity. Type of data set: ADME, organism-based.
Data set [16] addresses D(1A) dopamine receptor (Homo sapiens) (UniProt P21728). The data set is described as follows: Inhibition of dopamine D1 receptor up to 10 uM.

SMILES strings stand for the structures. The source made the active and inactive calls. The calls are words filed in the database; no cut-off is given here. Bounds are passed on as bounds.

Chain of Cytochrome P450 2D6 (P10635 whole entry): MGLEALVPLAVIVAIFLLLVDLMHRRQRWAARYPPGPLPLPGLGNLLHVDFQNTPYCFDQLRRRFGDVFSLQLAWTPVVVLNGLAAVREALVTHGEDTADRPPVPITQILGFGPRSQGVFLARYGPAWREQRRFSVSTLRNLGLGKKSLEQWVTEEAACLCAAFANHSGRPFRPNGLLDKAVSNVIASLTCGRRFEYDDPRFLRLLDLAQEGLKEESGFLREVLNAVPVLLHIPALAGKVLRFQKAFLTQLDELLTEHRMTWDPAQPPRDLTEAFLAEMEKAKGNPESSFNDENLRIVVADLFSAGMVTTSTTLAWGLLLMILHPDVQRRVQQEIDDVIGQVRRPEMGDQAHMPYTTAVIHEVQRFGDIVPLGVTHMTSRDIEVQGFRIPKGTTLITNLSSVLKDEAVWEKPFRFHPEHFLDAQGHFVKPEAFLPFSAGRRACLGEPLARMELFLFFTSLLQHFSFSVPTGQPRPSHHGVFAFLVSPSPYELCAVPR
Chain of Beta-2 adrenergic receptor (P07550 whole entry): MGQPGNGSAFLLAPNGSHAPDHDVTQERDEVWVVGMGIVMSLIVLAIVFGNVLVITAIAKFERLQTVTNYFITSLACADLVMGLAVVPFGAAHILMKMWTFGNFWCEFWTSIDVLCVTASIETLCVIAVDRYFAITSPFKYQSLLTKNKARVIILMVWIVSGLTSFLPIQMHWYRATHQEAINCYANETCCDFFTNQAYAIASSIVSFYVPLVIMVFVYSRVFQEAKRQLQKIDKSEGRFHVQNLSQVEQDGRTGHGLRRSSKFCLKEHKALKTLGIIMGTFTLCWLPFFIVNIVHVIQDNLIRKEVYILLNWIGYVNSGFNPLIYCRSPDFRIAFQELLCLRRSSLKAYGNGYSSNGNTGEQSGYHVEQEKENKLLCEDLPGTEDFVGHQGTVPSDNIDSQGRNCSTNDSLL
Chain of D(1A) dopamine receptor (Homo sapiens) (P21728 whole entry): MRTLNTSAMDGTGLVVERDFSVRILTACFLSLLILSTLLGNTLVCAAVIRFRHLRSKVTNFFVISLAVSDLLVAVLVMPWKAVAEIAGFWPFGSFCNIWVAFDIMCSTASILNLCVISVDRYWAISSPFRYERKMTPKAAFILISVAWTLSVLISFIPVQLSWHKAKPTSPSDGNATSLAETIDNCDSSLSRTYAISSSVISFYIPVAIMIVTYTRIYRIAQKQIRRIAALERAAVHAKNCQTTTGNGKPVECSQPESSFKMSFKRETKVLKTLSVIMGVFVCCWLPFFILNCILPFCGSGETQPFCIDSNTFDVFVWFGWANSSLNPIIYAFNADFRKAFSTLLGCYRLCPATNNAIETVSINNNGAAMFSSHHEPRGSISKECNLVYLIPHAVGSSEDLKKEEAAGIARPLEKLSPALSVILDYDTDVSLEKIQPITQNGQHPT

In the case of `Cc1ccccc1[C@H](OC[C@H](O)CNC(C)(C)Cc1ccc2ccccc2c1)C1CC1`, in the data set with Rattus norvegicus [1], the “fold change (FC)” value turned out to be 2.
As for `CC(C)(Cc1ccc2ccccc2c1)NC[C@@H](O)CO[C@@H](c1ccccc1CO)C1CC1`, the IC50 (commonly the concentration needed to halve the response being measured) in [2] was determined as 18 nM; on Cytochrome P450 2D6, 1200 nM.
Regarding `C[C@@H](OC[C@H](O)CNC(C)(C)Cc1ccc2ccccc2c1)c1ccccc1CC(=O)O`, in [2], the IC50 came out at 2200 nM.
Consider `C[C@@H](OC[C@H](O)CNC(C)(C)Cc1ccc2ccccc2c1)c1ccccc1CCC(=O)O`, for which the IC50 in [2] came out at 24 nM. The Activity in the data set on Rattus norvegicus [3] came to 50%.
Regarding `C[C@@H](OC[C@H](O)CNC(C)(C)Cc1ccc2ccccc2c1)c1ccccc1-c1ccc(C(=O)O)cc1`, the IC50 is 4 nM in [2] and above 10000 nM at Cytochrome P450 2D6. The Activity in the data set with Rattus norvegicus [4] is reported as below 50%; in the data set with Rattus norvegicus [3], 50%; with Rattus norvegicus [5], above 80%.
As to `C[C@@H](OC[C@H](O)CNC(C)(C)Cc1ccc(Cl)c(F)c1)c1ccccc1-c1ccc(C(=O)O)cc1`, the IC50 in [2] turned out to be 23 nM. The values for the Activity in the data set on Rattus norvegicus [4] and with Rattus norvegicus [3] were 50% and above 80%, respectively.
The like results for `Cc1cc(-c2ccccc2[C@@H](C)OC[C@H](O)CNC(C)(C)Cc2ccc3ccccc3c2)ccc1C(=O)O` were, in that order, 5 nM, below 50% and above 80%.
As for `CC(C)(Cc1ccc2ccccc2c1)NC[C@@H](O)COC(c1ccccc1C(=O)O)C1CC1` (mixture of isomers), the half-maximal inhibitory concentration (IC50) in data set [2] is above 3000 nM; on Cytochrome P450 2D6 it was above 10000 nM.
The like results for `CC(C)(Cc1ccc2ccccc2c1)NC[C@@H](O)COC(c1cccc(C(=O)O)c1)C1CC1` (mixture of isomers) were, in that order, 960 nM and above 10000 nM.
With `CC(C)(Cc1ccc2ccccc2c1)NC[C@@H](O)COC(c1ccc(C(=O)O)cc1)C1CC1` (mixture of isomers), in data set [2], the IC50 was above 3000 nM.
Regarding `CC(OC[C@H](O)CNC(C)(C)Cc1ccc2ccccc2c1)c1ccccc1C(=O)O` (mixture of isomers), the IC50 in data set [2] is above 3000 nM.
As for `CC(OC[C@H](O)CNC(C)(C)Cc1ccc2ccccc2c1)c1ccc(-c2ccc(C(=O)O)cc2)cc1` (mixture of isomers), the concentration for half-maximal inhibition (IC50) in [2] was determined as 1500 nM.
Consider `CC(OC[C@H](O)CNC(C)(C)Cc1ccc2ccccc2c1)c1cccc(-c2ccc(C(=O)O)cc2)c1` (mixture of isomers), for which the IC50 in data set [2] was found to be 18 nM.
Consider `CC(OC[C@H](O)CNC(C)(C)Cc1ccc2ccccc2c1)c1ccccc1-c1ccc(C(=O)O)cc1` (mixture of isomers), for which the IC50 in data set [2] came out at 11 nM.
On to `Cc1cc(-c2ccccc2[C@@H](C)OC[C@H](O)CNC(C)(C)Cc2ccc(Cl)c(F)c2)ccc1C(=O)O` [ENCALERET], for which the IC50 in data set [6] was 1700 nM; in [2], 12 nM; against Cytochrome P450 2D6 it was 11000 nM. In addition, the result (in the data set with Rattus norvegicus [7]; in data set [11]; in [13]; in [16]) was inactive. The Activity was above 80% in the data set with Rattus norvegicus [4], “Dose-dependent effect” with Rattus norvegicus [10], above 80% in the data set on Rattus norvegicus [3] and above 80% with Rattus norvegicus [5]. Besides, the Cmax (in general, the peak of the concentration-time curve) in data set [8] amounted to 475 ng/mL. Moreover, the Tmax – broadly, the time from dosing to the highest level – in data set [9] came out at 0.5 h. Also, in data set [12], the half-life (usually the time in which the quantity being followed falls by half) is 1.8 h. The outcome in the data set with Rattus norvegicus [14] was Active. Also, the bioavailability in [15] was found to be 64%.

(Values after ChEMBL document CHEMBL1671846, “Discovery of a potent and short-acting oral calcilytic with a pulsatile secretion of parathyroid hormone” (ACS Med Chem Lett, 2011).)
